In brackets after ≈: the same amount, converted by molar mass.
Key:
MCF7 cells = test: Neutral red uptake cytotoxicity assay, MCF7; assay type: cell-based, human
How it was run: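 Neutral red uptake. Log-phase cells were grown in DMEM with 10% FBS at 37 °C, 5% CO2, at 10^4 cells/well. They were exposed 48 h to 12.5, 25, 50 and 100 μM test compound (DMSO final <0.2%), then given neutral red medium for 2 h and washed with DPBS. Dye was extracted with 1% acetic acid/50% ethanol and read at 450/630 nm. IC50 came from log concentration versus intensity, three runs averaged. SI = MDCK IC50 / MCF7 IC50.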

IL6 = test: qRT-PCR gene expression in MCF7 cells: IL6; assay type: cell-based, human; conditions: compound at IC50, 48 h, relative to β-Actin, vs control
How it was run: (§1)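 MCF7 cells (3 × 10^4 per well) were treated 48 h with test compound. Total RNA was column-extracted and reverse-transcribed to first-strand cDNA. SYBR Green qPCR ran 95 °C 10 min, then 40 cycles of 95 °C 15 s, 60 °C 30 s, 72 °C 30 s. Expression was normalised to β-Actin by 2−ΔΔCT relative to untreated control. Data are mean ± SEM; Student's t-test, P < 0.05.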

STAT3 [1] = test: qRT-PCR gene expression in MCF7 cells: STAT3; assay type: cell-based, human; conditions: compound at IC50, 48 h, relative to β-Actin, vs control
How it was run: as §1

BAX = test: qRT-PCR gene expression in MCF7 cells: BAX; assay type: cell-based, human; conditions: compound at IC50, 48 h, relative to β-Actin, vs control
How it was run: as §1

Cyclin D1 = test: qRT-PCR gene expression in MCF7 cells: Cyclin D1; assay type: cell-based, human; conditions: compound at IC50, 48 h, relative to β-Actin, vs control
How it was run: as §1

c-MYC = test: qRT-PCR gene expression in MCF7 cells: c-MYC; assay type: cell-based, human; conditions: compound at IC50, 48 h, relative to β-Actin, vs control
How it was run: as §1

S. aureus ATCC 25923 = test: Agar well diffusion test; assay type: cell-based; conditions: AWDT
How it was run: (§2)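 Agar well diffusion. Test compounds were placed in wells on agar inoculated with the reference strain or isolate. After incubation, inhibition zone diameters were measured in mm with a caliper. Runs were in triplicate and the zone averaged. Scale: 0 = no inhibition; 0–6 mm (−); 7–11 mm (+); 12–14 mm (++); 15–17 mm (+++).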

E. coli O157 ATCC 700728 = test: Agar well diffusion test; assay type: cell-based; conditions: AWDT
How it was run: as §2

C. albicans ATCC 10231 [2] = test: Agar well diffusion test; assay type: cell-based; conditions: AWDT
A. flavus isolate = test: Agar well diffusion test; assay type: cell-based; conditions: AWDT
How it was run: as §2

C. albicans ATCC 10231 [3] = test: Minimum inhibitory concentration, C. albicans; assay type: cell-based; conditions: Candida albicans, ATCC10231, read-out: MIC (mg mL^−1)
How it was run: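 MIC was determined by a previously reported method for compounds selected from the well-diffusion screen and is expressed in mg mL−1. […] For C. albicans, 100 μL of negative cells went onto potato dextrose agar at 25 °C/72 h.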

STAT3 [4] = biological target: STAT3 (Homo sapiens, UniProt P40763); test: STAT3 tyrosine phosphorylation inhibition; assay type: biochemical
STAT3 (Homo sapiens, UniProt P40763), sequence (P40763 whole entry): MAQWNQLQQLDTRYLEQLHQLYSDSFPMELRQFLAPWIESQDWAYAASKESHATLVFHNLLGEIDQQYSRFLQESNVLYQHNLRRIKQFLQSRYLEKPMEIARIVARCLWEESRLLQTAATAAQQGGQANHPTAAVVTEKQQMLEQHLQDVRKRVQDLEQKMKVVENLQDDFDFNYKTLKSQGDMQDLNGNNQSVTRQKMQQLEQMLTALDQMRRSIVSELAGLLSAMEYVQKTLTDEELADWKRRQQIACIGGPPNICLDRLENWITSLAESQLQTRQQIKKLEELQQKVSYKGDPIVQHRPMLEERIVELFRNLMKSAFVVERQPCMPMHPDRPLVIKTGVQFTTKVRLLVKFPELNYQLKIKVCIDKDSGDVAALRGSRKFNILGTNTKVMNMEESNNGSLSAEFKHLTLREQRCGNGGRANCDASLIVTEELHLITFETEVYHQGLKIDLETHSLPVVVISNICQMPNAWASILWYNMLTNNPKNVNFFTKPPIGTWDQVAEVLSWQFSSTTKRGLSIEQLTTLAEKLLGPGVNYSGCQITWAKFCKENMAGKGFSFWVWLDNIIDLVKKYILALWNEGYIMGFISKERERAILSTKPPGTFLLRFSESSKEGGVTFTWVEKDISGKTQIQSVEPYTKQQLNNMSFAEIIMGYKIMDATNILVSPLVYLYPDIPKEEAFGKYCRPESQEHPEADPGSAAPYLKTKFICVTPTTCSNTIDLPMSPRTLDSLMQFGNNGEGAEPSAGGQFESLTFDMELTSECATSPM

S. aureus DNA gyrase [5] = biological target: T1, S. aureus DNA gyrase (Staphylococcus aureus, UniProt P0A0K8); test: S. aureus DNA gyrase supercoiling assay; assay type: biochemical
T1 sequence (P0A0K8 whole entry): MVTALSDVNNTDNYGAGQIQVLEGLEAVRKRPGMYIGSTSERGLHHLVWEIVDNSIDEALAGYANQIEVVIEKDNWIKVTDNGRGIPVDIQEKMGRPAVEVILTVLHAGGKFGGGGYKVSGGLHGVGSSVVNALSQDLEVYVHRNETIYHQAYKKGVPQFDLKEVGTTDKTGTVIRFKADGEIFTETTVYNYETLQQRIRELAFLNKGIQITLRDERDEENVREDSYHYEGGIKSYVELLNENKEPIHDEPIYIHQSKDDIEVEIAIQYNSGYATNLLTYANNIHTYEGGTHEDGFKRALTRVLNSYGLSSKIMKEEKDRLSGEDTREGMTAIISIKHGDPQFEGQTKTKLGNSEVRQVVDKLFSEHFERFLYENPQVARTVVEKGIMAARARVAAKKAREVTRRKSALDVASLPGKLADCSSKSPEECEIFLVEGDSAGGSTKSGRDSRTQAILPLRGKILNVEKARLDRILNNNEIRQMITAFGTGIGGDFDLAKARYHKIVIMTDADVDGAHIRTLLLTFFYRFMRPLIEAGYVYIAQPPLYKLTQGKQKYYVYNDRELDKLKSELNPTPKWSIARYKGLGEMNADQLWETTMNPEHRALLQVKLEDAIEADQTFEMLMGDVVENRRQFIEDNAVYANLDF
T1 sequence (P20831 whole entry partner): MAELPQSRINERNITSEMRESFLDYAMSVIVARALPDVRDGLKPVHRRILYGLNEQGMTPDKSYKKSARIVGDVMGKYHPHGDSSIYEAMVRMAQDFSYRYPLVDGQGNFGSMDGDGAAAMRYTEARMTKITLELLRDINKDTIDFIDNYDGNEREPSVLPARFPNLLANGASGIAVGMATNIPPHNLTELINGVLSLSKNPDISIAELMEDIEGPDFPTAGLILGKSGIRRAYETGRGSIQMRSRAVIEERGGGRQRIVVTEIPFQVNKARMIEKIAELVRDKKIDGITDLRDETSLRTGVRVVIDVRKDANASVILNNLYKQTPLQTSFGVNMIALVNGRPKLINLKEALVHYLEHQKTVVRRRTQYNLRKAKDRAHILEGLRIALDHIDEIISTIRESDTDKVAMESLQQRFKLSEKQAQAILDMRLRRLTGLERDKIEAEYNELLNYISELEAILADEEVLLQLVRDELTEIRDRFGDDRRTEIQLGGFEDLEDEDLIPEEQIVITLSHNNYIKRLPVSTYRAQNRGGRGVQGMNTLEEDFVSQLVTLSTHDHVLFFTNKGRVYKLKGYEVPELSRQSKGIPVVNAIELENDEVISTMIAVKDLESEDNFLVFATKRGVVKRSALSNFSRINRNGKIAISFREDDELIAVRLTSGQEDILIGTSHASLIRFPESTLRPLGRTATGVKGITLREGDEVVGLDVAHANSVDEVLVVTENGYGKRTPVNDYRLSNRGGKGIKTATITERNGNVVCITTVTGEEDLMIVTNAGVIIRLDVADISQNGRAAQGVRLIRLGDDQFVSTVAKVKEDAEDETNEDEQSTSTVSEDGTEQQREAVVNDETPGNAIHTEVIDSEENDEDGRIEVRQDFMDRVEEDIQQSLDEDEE

S. aureus DNA gyrase [6] = biological target: T1, S. aureus DNA gyrase; test: S. aureus DNA gyrase ATPase assay; assay type: biochemical
[7] = biological target: T2, S. aureus topoisomerase IV (Staphylococcus aureus, UniProt P0C1S7); test: S. aureus topoisomerase IV decatenation assay; assay type: biochemical
T2 sequence (P0C1S7 whole entry): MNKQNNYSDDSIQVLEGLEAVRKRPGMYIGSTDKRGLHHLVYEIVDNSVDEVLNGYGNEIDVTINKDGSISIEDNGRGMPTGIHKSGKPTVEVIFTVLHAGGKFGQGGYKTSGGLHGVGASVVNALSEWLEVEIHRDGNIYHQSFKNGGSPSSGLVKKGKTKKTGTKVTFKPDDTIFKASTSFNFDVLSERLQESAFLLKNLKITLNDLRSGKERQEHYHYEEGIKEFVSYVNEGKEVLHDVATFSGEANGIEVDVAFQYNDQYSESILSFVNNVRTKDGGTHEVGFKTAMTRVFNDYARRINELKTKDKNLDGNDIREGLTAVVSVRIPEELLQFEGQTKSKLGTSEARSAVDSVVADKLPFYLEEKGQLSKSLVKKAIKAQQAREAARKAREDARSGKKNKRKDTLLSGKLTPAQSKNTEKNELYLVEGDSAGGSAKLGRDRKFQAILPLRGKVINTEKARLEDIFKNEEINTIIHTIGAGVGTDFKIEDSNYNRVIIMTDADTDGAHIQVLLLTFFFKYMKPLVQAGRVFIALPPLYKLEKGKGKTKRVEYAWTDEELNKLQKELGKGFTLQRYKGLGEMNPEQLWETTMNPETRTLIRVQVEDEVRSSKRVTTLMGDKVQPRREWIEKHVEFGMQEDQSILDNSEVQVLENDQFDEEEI
T2 sequence (P0C1U9 whole entry partner): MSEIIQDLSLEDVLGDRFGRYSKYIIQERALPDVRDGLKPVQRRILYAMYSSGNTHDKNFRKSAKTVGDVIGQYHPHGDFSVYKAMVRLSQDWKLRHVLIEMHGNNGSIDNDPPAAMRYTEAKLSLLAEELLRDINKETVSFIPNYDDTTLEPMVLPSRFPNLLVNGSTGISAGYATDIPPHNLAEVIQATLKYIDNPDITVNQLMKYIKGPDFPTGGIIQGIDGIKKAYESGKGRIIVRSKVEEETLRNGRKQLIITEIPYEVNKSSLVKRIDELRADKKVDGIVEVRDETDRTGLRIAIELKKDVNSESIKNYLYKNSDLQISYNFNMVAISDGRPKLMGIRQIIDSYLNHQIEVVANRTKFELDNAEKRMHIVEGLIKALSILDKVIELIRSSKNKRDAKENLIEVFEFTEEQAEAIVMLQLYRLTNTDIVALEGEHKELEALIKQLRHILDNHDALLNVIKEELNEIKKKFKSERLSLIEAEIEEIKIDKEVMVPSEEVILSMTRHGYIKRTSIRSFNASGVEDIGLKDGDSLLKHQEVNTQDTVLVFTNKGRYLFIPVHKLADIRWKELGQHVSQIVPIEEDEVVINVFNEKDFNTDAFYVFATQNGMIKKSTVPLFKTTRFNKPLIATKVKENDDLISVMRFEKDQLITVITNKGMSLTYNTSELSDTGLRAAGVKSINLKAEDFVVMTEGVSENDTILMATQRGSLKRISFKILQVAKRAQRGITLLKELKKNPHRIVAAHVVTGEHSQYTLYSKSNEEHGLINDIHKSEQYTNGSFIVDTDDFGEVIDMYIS

[8] = biological target: T2, S. aureus topoisomerase IV; test: S. aureus topoisomerase IV ATPase assay; assay type: biochemical

## CC(=O)c1ccc2cc(S(=O)(=O)Nc3ccc(Br)cc3)ccc2c1 [Compound 5e, 6-Acetyl-N-(4-bromophenyl)naphthalene-2-sulfonamide]
MCF7 cells; Homo sapiens, MCF7, 48 h, read-out: IC50 (μM) MCF7
  IC50: 43.1 µM
MCF7 cells; SI = IC50 MDCK cell/IC50 MCF7 cell
  (SI) MCF7, selectivity index: 2.22
IL6
  IL6 gene expression level: significant reduction
STAT3 [1]
  STAT3 gene expression level: significant reduction
BAX
  BAX gene expression level: significantly increased
Cyclin D1
  Cyclin D1 gene expression level: significant reduction
c-MYC
  c-MYC gene expression level: significant reduction
S. aureus ATCC 25923; S. aureus ATCC 25923
  Zone of inhibition, inhibition scale: +++ (15–17 mm (+++))
S. aureus ATCC 25923; S. aureus ATCC 25923, average of triplicate
  Zone of inhibition: 16 mm
E. coli O157 ATCC 700728; E. coli O157 ATCC 700728
  Zone of inhibition, inhibition scale: ++ (12–14 mm (++))
E. coli O157 ATCC 700728; E. coli O157 ATCC 700728, average of triplicate
  Zone of inhibition: 12 mm
C. albicans ATCC 10231 [2]; C. albicans ATCC 10231
  Zone of inhibition, inhibition scale: +++ (15–17 mm (+++))
C. albicans ATCC 10231 [2]; C. albicans ATCC 10231, average of triplicate
  Zone of inhibition: 15 mm
A. flavus isolate
  Zone of inhibition, inhibition scale: + (7–11 mm (+))
A. flavus isolate; average of triplicate
  Zone of inhibition: 11 mm
C. albicans ATCC 10231 [3]
  MIC: 20 mg/mL (≈ 49.5 mM)
STAT3 [4]; STAT3 phosphorylation IC50 (μM) (mean ± SD), ELISA, eight dilutions 100-0.03 μM
  IC50: 3.01 ± 0.06 µM
STAT3 [4]; higher potency than compound I
  Potency as STAT3 inhibitor relative to lead compound I: approximately 2 fold
S. aureus DNA gyrase [5]
  IC50: 21.8 µM
S. aureus DNA gyrase [6]
  IC50: 3.04 µM
[7]
  IC50: 18.9 µM
[8]
  IC50: 5.96 µM
[8]; S. aureus, less than ciprofloxacin
  Activity relative to ciprofloxacin, topoisomerase IV ATPase assay: more than 3 fold
